Measurements from different studies.
Protocols differ between the studies behind these lines.
Target: cAMP-dependent protein kinase catalytic subunit alpha (PRKACA, Homo sapiens, UniProt P17612)

| Compound | observed | method | concentration | remaining binding |
| --- | --- | --- | --- | --- |
| Cc1cnc(Nc2ccc(C(=O)N3CCC(N4CCCC4)CC3)cc2)nc1-c1cc2ccccc2s1 | binding | competition with immobilised ligand | 1 µM | 67% |
| c1cnn2ncc(-c3ccnc(N4CCC45COC5)n3)c2c1 | binding | – | 1 µM | 100% |
| O=C(NCC1CCOCC1)c1n[nH]cc1NC(=O)c1c(F)cccc1F | binding | competition with immobilised ligand | 1 µM | 100% |
| C[C@H]1CCN(c2nccc(-c3cnn4ncccc34)n2)C1 | binding | – | 1 µM | 100% |
| O=C(O)c1cc(-c2ccc(C3CCNCC3)cc2)c2ccc(-c3ccc(C(F)(F)F)cc3)cc2c1 | cell-free assay | competition with immobilised ligand | 1 µM | 100% |
| CN(C)c1ncc(F)c(-c2cnn3ncccc23)n1 | binding | – | 1 µM | 86% |
| CCN1CCN(Cc2ccc(C(=O)Nc3ccc(C)c(Oc4ccc5c(c4)CC(=O)N5)c3)cc2C(F)(F)F)CC1 | binding | competition with immobilised ligand | 1 µM | 100% |
| CNC(=O)c1ccc(Nc2ncc(C(F)(F)F)c(NCc3nccnc3N(C)S(C)(=O)=O)n2)cc1 | cell-free assay | competition with immobilised ligand | 0.1 µM | 100% |
| C[C@@H]1CN(c2ccc3ncc(-c4ccc5[nH]nc(C6CC6)c5c4)n3n2)C[C@H](C)O1 | binding | competition with immobilised ligand | 0.5 µM | 100% |
| O=C(Nc1ccc(Oc2ccc(F)cc2)cc1)N1CCc2ncccc2[C@H]1c1ccc(F)cc1 | cell-free assay | competition with immobilised ligand | 1 µM | 95% |
| CNC(=O)[C@@H]1CC[C@@H](n2c(-c3ccc4cnccc4c3)nc3ccc(C(=O)NCc4cccc(C(N)=O)c4)cc32)C1 | binding | competition with immobilised ligand | 1 µM | 100% |
| O=C(N1CCS(=O)(=O)CC1)N1C[C@H](c2ccc(OC(F)(F)F)cc2)C[C@H](c2nc(C3CC3)no2)C1 | cell-free assay | competition with immobilised ligand | 1 µM | 100% |
| O=C(NCCCN1CCOCC1)c1ccc(Nc2ncc(Cl)c(-c3ccc(Cl)s3)n2)cc1 | binding | competition with immobilised ligand | 1 µM | 100% |
| Nc1ncc2c(n1)-c1c([nH]c3ccc(C#CC4CC4)cc13)CCCC2 | binding | competition with immobilised ligand | 1 µM | 86% |
| Nc1cnc(N2CCc3cc(S(=O)(=O)Nc4c(F)cc(Cl)cc4F)cc(N4CCCC4=O)c32)nc1 | cell-free assay | competition with immobilised ligand | 1 µM | 100% |
| N#Cc1ccccc1CSc1nnc2c(n1)[nH]c1ccccc12 | binding | competition with immobilised ligand | 10 µM | 72% |
| O=C(c1ccc(Nc2ncc(Cl)c(-c3ccc(Cl)s3)n2)cc1)N1CCC(N2CCCC2)CC1 | binding | competition with immobilised ligand | 1 µM | 97% |
| COc1ncc2cc3ccccc3nc2c1C#N | cell-free assay | competition with immobilised ligand | 5 µM | 100% |
| COc1cnc(Nc2cccc(S(N)(=O)=O)c2)nc1N1CCN(c2ccccc2)C(=O)C1 | binding | competition with immobilised ligand | 1 µM | 100% |
| COc1ccc2c(c1)O[C@@H](c1ccc(OC)c(OC)c1)C[C@H]2NC(=O)C1(c2ccc3c(c2)OC(F)(F)O3)CC1 | cell-free assay | competition with immobilised ligand | 1 µM | 100% |
| CN(C)c1nccc(-c2cnc3ncccn23)n1 | binding | – | 1 µM | 83% |
